The values below come from ChEMBL document CHEMBL1147439, “Synthesis and SAR evaluation of 1,2,4-triazoles as A(2A) receptor antagonists” (Bioorg Med Chem Lett, 2004).

For data set [1], the target named is T1, Adenosine receptor A2a (Homo sapiens, UniProt P29274). The experiment in a line: Binding affinity towards human recombinant adenosine A2A receptor by displacement of [3H]SCH-58261 radioligand.
In a further data set the target is T2, Adenosine receptor A1 (Homo sapiens, UniProt P30542).
T2 sequence (P30542 whole entry): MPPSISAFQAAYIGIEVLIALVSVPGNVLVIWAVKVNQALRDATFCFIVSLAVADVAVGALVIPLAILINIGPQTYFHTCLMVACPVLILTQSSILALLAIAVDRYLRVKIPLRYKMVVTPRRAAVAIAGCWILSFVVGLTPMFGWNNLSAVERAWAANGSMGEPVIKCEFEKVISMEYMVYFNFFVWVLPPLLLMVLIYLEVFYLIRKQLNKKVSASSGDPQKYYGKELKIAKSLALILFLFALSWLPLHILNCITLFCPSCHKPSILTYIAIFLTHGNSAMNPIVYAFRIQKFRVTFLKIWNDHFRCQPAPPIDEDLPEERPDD
As to the kind of experiment: Binding affinity for human adenosine A1 receptor by displacement of [3H]DPCPX. The method, boiled down: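 Membranes from cells expressing recombinant human A1 receptor, pre-mixed with adenosine deaminase and SPA beads. Labelled with [3H]DPCPX (0.6 nM final) against 10 concentrations of competitor or buffer. Buffer: Tris-HCl 50 mM pH 7.4, NaCl 120 mM, KCl 5 mM, CaCl2 2 mM, MgCl2 10 mM. Xanthine amine congener defined non-specific binding. Incubated 60 min at room temperature, centrifuged, scintillation counted. Duplicates, at least two experiments; Ki given as mean.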

Data set [2] has as its target Adenosine receptor A2a (Rattus norvegicus, UniProt P30543). The experiment in a line: Binding affinity for rat adenosine A2A receptor by displacement of [3H]SCH-58261.
Data set [3] can be described thus: Medium permeability in parallel artificial membrane permeation assay; high. In kind it is functional.
Data set [4] in a line: Medium permeability in parallel artificial membrane permeation assay; medium. In kind it is functional.
A short description of data set [5]: pKa value was determined. The format is physicochemical.
For data set [6], the target named is T1, Adenosine receptor A2a. As to the kind of experiment: Binding affinity for human adenosine A2A receptor by displacement of [3H]SCH-58,261; inactive.

Sequence of Adenosine receptor A2a (Rattus norvegicus, UniProt P30543) (P30543 whole entry): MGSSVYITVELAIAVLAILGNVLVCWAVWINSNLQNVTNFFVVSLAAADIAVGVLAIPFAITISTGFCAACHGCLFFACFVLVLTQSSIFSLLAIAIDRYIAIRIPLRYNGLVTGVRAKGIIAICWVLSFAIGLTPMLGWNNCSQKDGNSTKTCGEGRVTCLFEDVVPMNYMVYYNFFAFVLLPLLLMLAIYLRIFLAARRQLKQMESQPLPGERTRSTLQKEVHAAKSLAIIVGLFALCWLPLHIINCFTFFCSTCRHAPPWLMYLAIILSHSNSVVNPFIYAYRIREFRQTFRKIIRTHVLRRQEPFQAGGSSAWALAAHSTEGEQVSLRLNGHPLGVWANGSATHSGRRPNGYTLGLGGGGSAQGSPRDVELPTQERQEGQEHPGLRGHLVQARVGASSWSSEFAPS
T1 sequence (P29274 whole entry): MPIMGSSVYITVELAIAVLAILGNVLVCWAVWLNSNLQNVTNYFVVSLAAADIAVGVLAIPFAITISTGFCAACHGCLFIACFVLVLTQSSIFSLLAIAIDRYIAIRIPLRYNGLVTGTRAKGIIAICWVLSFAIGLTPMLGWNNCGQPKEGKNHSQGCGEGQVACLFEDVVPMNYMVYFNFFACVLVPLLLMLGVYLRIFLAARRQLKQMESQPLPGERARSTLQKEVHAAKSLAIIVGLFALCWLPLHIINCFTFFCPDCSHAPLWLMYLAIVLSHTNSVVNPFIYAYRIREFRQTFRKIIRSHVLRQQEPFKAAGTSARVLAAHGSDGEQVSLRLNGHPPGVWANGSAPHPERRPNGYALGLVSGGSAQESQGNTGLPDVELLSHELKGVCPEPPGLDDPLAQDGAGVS

For the compound `COc1cccc(-c2n[nH]c(Cc3cccc([N+](=O)[O-])c3)n2)c1`, the Ki on Adenosine receptor A2a [1] is 80 nM.

As to `Clc1ccc(Cc2n[nH]c(-c3ccc4c(c3)OCO4)n2)cc1Cl`, the Ki at Adenosine receptor A2a [1] was found to be 100 nM. Turning to `c1cc(CN2CCCC2)cc(-c2n[nH]c(-c3ccc4c(c3)OCCO4)n2)c1`, the results for the Ki at Adenosine receptor A2a [1] and on Adenosine receptor A1 were 1000 nM and 7600 nM, respectively. The corresponding values for `COc1cccc(-c2n[nH]c(CCc3ccc(Cl)c(Cl)c3)n2)c1` are 1000 nM and 1800 nM. For the compound `COc1cccc(-c2nc(Cc3ccc(C)c(C)c3)n[nH]2)c1`, the results for the Ki at Adenosine receptor A2a [2], on Adenosine receptor A2a [1] and at Adenosine receptor A1 were 90 nM, 20 nM and 1700 nM, respectively. Further, the Activity in data set [3] is 0.9 10e-6·s cm-1. Take `S/C(Cc1ccccc1)=N\N=C\c1ccccn1`: the Ki on Adenosine receptor A2a [1] was 100 nM. Still for that read-out and setting: for `COc1cccc(-c2nnc(Cc3ccc(Cl)c(Cl)c3)[nH]2)c1OC` the value was 90 nM. Regarding `COc1cccc(-c2n[nH]c(Cc3ccc4ccccc4c3)n2)c1`, the Ki at Adenosine receptor A2a [2] was determined as 400 nM; at Adenosine receptor A2a [1], 100 nM; on Adenosine receptor A1 it was 2500 nM. In data set [4], the Activity is 0.3 10e-6·s cm-1. Regarding `COc1ccc(O)c(/C=N/NS(=O)(=O)Cc2ccccc2)c1`, the pKa in data set [5] was 6.5. On to `Oc1ccc(OC(F)(F)F)cc1/C=N/N=C(\S)Cc1ccccc1`, for which the inhibition constant (Ki) at Adenosine receptor A2a [1] worked out at 1400 nM. Same read-out and setting: next, `O=[N+]([O-])c1ccc(O)c(/C=N/N=C(\S)Cc2ccccc2)c1`: 10 nM.

Turning to `COc1ccc(O)c(/C=N/N=C(\S)Cc2ccccc2)c1`, the pKa in data set [5] is 6.6. In addition, the Ki on Adenosine receptor A2a [1] turned out to be 20 nM. As for `COc1cccc(-c2nnc(Cc3ccc(F)c(F)c3)[nH]2)c1`, the Ki on Adenosine receptor A2a [1] was found to be 70 nM.

`Clc1ccc(Cc2nnc(C3CCCNC3)[nH]2)cc1Cl` (configuration not stated): the Ki at Adenosine receptor A2a [1] was over 5200 nM. Regarding `S/C(Cc1ccccc1)=N\N=C\c1cccnc1`, at Adenosine receptor A2a [1], the Ki was found to be 5 nM. As to `COc1cccc(-c2n[nH]c(Cc3cccc(Br)c3)n2)c1`, the inhibition constant (Ki) on Adenosine receptor A2a [2] was found to be 40 nM; on Adenosine receptor A2a [1], 10 nM; at Adenosine receptor A1, 100 nM. In data set [3], the Activity is 1.9 10e-6·s cm-1. With `S/C(Cc1ccccc1)=N\N=C\c1ccc2ccccc2n1`, the Ki on Adenosine receptor A2a [1] turned out to be 1200 nM. As to `Cn1nc(-c2ccc(N=[N+]=[N-])cc2)nc1-c1cccc(CN2CC=CC2)c1`, the Ki at Adenosine receptor A2a [1] was determined as 400 nM; at Adenosine receptor A1, 7300 nM. In the case of `COc1cccc(-c2n[nH]c(Cc3cccc(F)c3F)n2)c1`, the Ki amounted to 40 nM at Adenosine receptor A2a [2], 20 nM on Adenosine receptor A2a [1] and 900 nM on Adenosine receptor A1. In addition, in data set [3], the Activity was 3.8 10e-6·s cm-1. In turn, `Cc1ccc(O)c(C2=NN(C(=S)Cc3ccccc3)CC2)c1` came in with a Ki on Adenosine receptor A2a [6] of over 5.2 µM. `COc1cccc(O)c1/C=N/N=C(\S)Cc1ccccc1`: the Ki on Adenosine receptor A2a [1] was over 5200 nM. Same read-out and setting: next, `Oc1ccccc1-c1n[nH]c(-c2ccccc2)n1`: 700 nM; `COc1cccc(-c2n[nH]c(CC3CCCCC3)n2)c1`: 700 nM; `COc1cccc(-c2n[nH]c(Cc3ccccc3Br)n2)c1`: 20 nM. In the case of `S/C(Cc1ccccc1)=N\N=C\c1cnc2ccccc2c1`, the Ki at Adenosine receptor A2a [1] turned out to be 2000 nM.

With `COc1cccc(-c2nnc(-c3ccc(Cl)c(Cl)c3)[nH]2)c1`, the Ki at Adenosine receptor A2a [1] is 700 nM; at Adenosine receptor A1 it was 6100 nM. For `S/C(Cc1ccccc1)=N\N=C\c1ccccc1`, the Ki on Adenosine receptor A2a [1] was over 5200 nM.

With `COc1cccc(-c2nnc(CN3CCCCC3)[nH]2)c1`, the inhibitory constant (Ki) at Adenosine receptor A2a [1] was over 5200 nM. Still for that read-out and setting: for `COc1ccc(/C=N/N=C(\S)Cc2ccccc2)c(O)c1` the value was 100 nM; for `COc1cccc(/C=N/N=C(\S)Cc2ccccc2)c1O`, 4700 nM. Turning to `COc1cccc(-c2n[nH]c(Cc3ccc(Cl)c(Cl)c3)n2)c1`, the values for the Ki at Adenosine receptor A2a [1] and on Adenosine receptor A1 were 40 nM and 1900 nM, respectively.

`COc1ccc(O)c(/C=N/NC(=O)Cc2ccccc2)c1` gave a pKa in data set [5] of 2.9. With `Clc1ccc(Cc2nnc(-c3cnccn3)[nH]2)cc1Cl`, at Adenosine receptor A2a [1], the Ki came out at 60 nM. The same measure, in the same setting: for `COc1cc(/C=N/N=C(\S)Cc2ccccc2)c(O)c(OC)c1` the value was 4200 nM.
